Tests used:
[1] = tested on: Naegleria fowleri ATCC® 30808™ trophozoites; assay: In vitro activity assay; assay type: cell-based; conditions: for N. fowleri ATCC® 30808™ SI (CC50/IC50): selectivity index, CC50 J774A.1 / IC50 ATCC 30808
Procedure, shortened: (§1)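 Both strains were grown axenically at 37 °C in 2% Bactocasitone with 10% FBS, penicillin G and streptomycin. Trophozoites from a 2*10^5 cells/ml stock were seeded in duplicate with serial compound dilutions in the same medium, plus a medium-only negative control. AlamarBlue (10% of medium volume) was added for 48 h at 37 °C with slight agitation, read at 570 nm […] with a 630 nm reference. Inhibitory concentrations came from non-linear regression; experiments were done in triplicate and averaged.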

[2] = Cytotoxicity assay; assay type: cell-based; conditions: mouse, J774A.1 murine macrophage cells
Procedure, shortened: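 J774A.1 macrophages were kept in DMEM with 10% FBS and 10 μg/mL gentamicin at 37 °C, 5% CO2. Cells from a 10^5 cells/ml stock got a range of compound concentrations plus AlamarBlue (10% of medium volume), with a medium-only negative control. Incubation was 24 h at 37 °C in 5% CO2, and CC50 was derived from the read-out.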

[3] = tested on: Naegleria fowleri ATCC® 30215™ trophozoites; assay: In vitro activity assay; assay type: cell-based; conditions: for N. fowleri ATCC® 30215™ SI (CC50/IC50): selectivity index, CC50 J774A.1 / IC50 ATCC 30215
Procedure, shortened: as §1

[4] = various species plasma; ref Tian et al., 2016; cited from earlier work
[5] = ref Tian et al., 2016; cited from earlier work

Row | Compound | IC50 ([1]; Naegleria fowleri, ATCC30808, 48 h, read-out: N. fowleri ATCC® 30808™ IC50) | N. fowleri ATCC® 30808™ SI (CC50/IC50) [1] | CC50 at 24 h [2] | IC50 ([3]; Naegleria fowleri, ATCC30215, 48 h, read-out: N. fowleri ATCC® 30215™ IC50) | N. fowleri ATCC® 30215™ SI (CC50/IC50) [3] | protein binding to plasma [4] | half-life [5] | pharmacokinetic profile [5] | tissue distribution [5]
1 | C[C@@H]1[C@H](O)[C@@H](C)/C=C/C=C/C=C/C=C/C=C/C=C/C=C/[C@H](O[C@@H]2O[C@H](C)[C@@H](O)[C@H](N)[C@@H]2O)C[C@@H]2O[C@](O)(C[C@@H](O)C[C@@H](O)[C@H](O)CC[C@@H](O)C[C@@H](O)CC(=O)O[C@H]1C)C[C@H](O)[C@H]2C(=O)O [Amphotericin B] | 121 ± 32 nM | ≥1652.893 | ≥ 200000 nM | 166 ± 26 nM | ≥1204.819 |  |  |  | 
2 | CCCCC1OC(=O)c2cc(Br)ccc21 (stereo not drawn) [Br-NBP, 3-butyl-6-bromo-1(3H)-isobenzofuranone] |  |  |  |  |  | different degree protein binding to various species plasma | short half-life | good dose-linear pharmacokinetic profile | wide tissue distribution
3 | CCCCCCCCCCCCCCCCOP(=O)([O-])OCC[N+](C)(C)C [Miltefosine] |  | 3.301 | 128000 ± 8850 nM |  | 1.568 |  |  |  | 
